Active and inactive are the calls of the source. No cut-off for these calls is given here.
Assays:
[1] = tested on: HT-29; assay: Anticancer activity against human HT-29 cells; assay type: functional, cell-based
[2] = tested on: SW-620; assay: Anticancer activity against human SW620 cells; assay type: functional, cell-based
[3] = tested on: HCC 2998; assay: Anticancer activity against human HCC2998 cells; assay type: functional, cell-based
[4] = tested on: HL-60; assay: Anticancer activity against human HL60 cells; assay type: functional, cell-based
[5] = tested on: COLO 205; assay: Anticancer activity against human COLO205 cells; assay type: functional, cell-based
[6] = tested on: K562; assay: Anticancer activity against human K562 cells; assay type: functional, cell-based
[7] = tested on: HCT-15; assay: Anticancer activity against human HCT15 cells; assay type: functional, cell-based
[8] = tested on: KM12; assay: Anticancer activity against human KM12 cells; assay type: functional, cell-based
[9] = tested on: HCT-116; assay: Anticancer activity against human HCT116 cells; assay type: functional, cell-based
[10] = tested on: CCRF-CEM; assay: Anticancer activity against human CCRF-CEM cells; assay type: functional, cell-based
[11] = Cytotoxicity against human HGF cells after 48 hrs; assay type: cell-based
[12] = tested on: HSC-4; assay: Cytotoxicity against human HSC4 cells after 48 hrs; assay type: functional; settings: HSC-4, 48 h
[13] = Anticancer activity against human Molt4/C8 cells after 72 hrs; assay type: functional, cell-based; settings: MOLT-4, 72 h
[14] = tested on: RPMI-8226; assay: Anticancer activity against human RPMI8226 cells; assay type: functional, cell-based
[15] = tested on: L1210; assay: Ratio of melphalan IC50 to compound IC50 for mouse L1210 cells; assay type: functional
[16] = tested on: HSC-2; assay: Cytotoxicity against human HSC2 cells after 48 hrs; assay type: functional; settings: HSC-2, 48 h
[17] = tested on: CCRF-CEM; assay: Anticancer activity against human CEM cells after 72 hrs; assay type: functional, cell-based
[18] = tested on: HSC-4; assay: Selectivity index, ratio of average CC50 for normal human cell line to CC50 for human HSC4 cells
[19] = tested on: Mus musculus; assay: Toxicity in mouse assessed as mortality at 30 to 300 mg/kg, ip after 0.5 to 4 hrs; assay type: organism-based; design: dose 30-300 mg/kg, route intraperitoneal; settings: in vivo
How it was run: (§1)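 Mice dosed intraperitoneally at 30, 100 and 300 mg/kg; animals observed for deaths and neurological deficit at 0.5 and 4 h after injection.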

[20] = tested on: HSC-3; assay: Cytotoxicity against human HSC3 cells after 48 hrs; assay type: functional; settings: HSC-3, 48 h
[21] = tested on: L1210; assay: Anticancer activity against mouse L1210 cells after 48 hrs; assay type: functional, cell-based; settings: L1210, 48 h
[22] = tested on: HL-60; assay: Cytotoxicity against human HL60 cells after 48 hrs; assay type: functional; settings: HL-60, 48 h
[23] = tested on: HSC-3; assay: Selectivity index, ratio of average CC50 for normal human cell line to CC50 for human HSC3 cells
[24] = Cytotoxicity against human HPLF cells after 48 hrs; assay type: cell-based
[25] = tested on: HSC-2; assay: Selectivity index, ratio of average CC50 for normal human cell line to CC50 for human HSC2 cells
[26] = tested on: Mus musculus; assay: Neurotoxicity in mouse at 30 to 300 mg/kg, ip after 0.5 to 4 hrs by rotarod method; assay type: toxicity, organism-based; design: dose 30-300 mg/kg, route intraperitoneal; settings: in vivo; how it was run: as §1
[27] = tested on: CCRF-CEM; assay: Ratio of melphalan IC50 to compound IC50 for human CEM cells; assay type: functional
[28] = tested on: MOLT-4; assay: Ratio of melphalan IC50 to compound IC50 for human Molt4/C8 cells; assay type: functional
[29] = tested on: HL-60; assay: Selectivity index, ratio of average CC50 for normal human cell line to CC50 for human HL-60 cells
[30] = Cytotoxicity against human HPC cells after 48 hrs; assay type: cell-based
[31] = tested on: Mus musculus; assay: Neurotoxicity in mouse at 30 to 300 mg/kg, ip after 0.5 hrs by rotarod method; assay type: toxicity, organism-based; design: dose 30-300 mg/kg, route intraperitoneal; settings: in vivo
How it was run: (§2)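 Mice given 30, 100 and 300 mg/kg by intraperitoneal injection; animals scored for mortality and neurotoxicity at 0.5 and 4 h after dosing.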

[32] = tested on: HSC-2; assay: Induction of mitochondrial pathway-dependent apoptosis in human HSC2 cells assessed as caspase 3 activation at 1 to 3 uM; assay type: functional, cell-based
How it was run: (§3)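 Caspase-3 activity measured in lysates of treated HL-60 and HSC-2 cells: 100 μg protein per assay, incubated 2 h with the substrate. Mean ± SD of three experiments.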

[33] = tested on: HSC-2; assay: Induction of mitochondrial pathway-dependent apoptosis in human HSC2 cells assessed as DNA fragmentation at 0.5 to 8 uM after 6 hrs by agarose gel electrophoresis; assay type: functional, cell-based
How it was run: (§4)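 Cells exposed 6 h to a range of concentrations; a UV-irradiated comparison was given 1 min of UV. Treated and control cells were then held 3 h in regular culture medium, after which DNA was extracted and run on 2% agarose gel electrophoresis.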

[34] = tested on: HL-60; assay: Induction of mitochondrial pathway-dependent apoptosis in human HL60 cells assessed as caspase 3 activation at 1 to 3 uM; assay type: functional, cell-based; how it was run: as §3
[35] = tested on: HL-60; assay: Induction of mitochondrial pathway-dependent apoptosis in human HL60 cells assessed as DNA fragmentation at 0.5 to 8 uM after 6 hrs by agarose gel electrophoresis; assay type: functional, cell-based; how it was run: as §4
[36] = tested on: Mus musculus; assay: Neurotoxicity in mouse at 30 to 300 mg/kg, ip after 4 hrs by rotarod method; assay type: toxicity, organism-based; design: dose 30-300 mg/kg, route intraperitoneal; settings: in vivo; how it was run: as §2

SMILES | IC50 [1] | IC50 [2] | IC50 [3] | IC50 [4] | IC50 [5] | IC50 [6] | IC50 [7] | IC50 [8] | IC50 [9] | IC50 [10] | CC50 at 48 h [11] | CC50 [12] | IC50 [13] | IC50 [14] | CC50 [16] | IC50 [17] | Ratio [18] | Activity [19] | IC50 [21] | Activity [26] | also measured
O=c1[nH]cc(F)c(=O)[nH]1 [FLUOROURACIL] | 10.2 µM | > 100 µM | 13.5 µM | > 100 µM | 4.17 µM | 2.4 µM | 9.71 µM | 8.32 µM | 8.51 µM | 33.1 µM |  |  |  |  |  |  |  |  |  |  | 
COc1ccc(/C=C2\CN(C(=O)CCSCCO)C/C(=C\c3ccc(OC)cc3)C2=O)cc1 | 2.4 µM | 2.14 µM | 2 µM | 1.7 µM | 2.51 µM | 2.88 µM | 2.19 µM | 1.98 µM | 1.51 µM | 0.47 µM | 17 µM | 2.4 µM | 1.66 µM | 0.33 µM | 2.41 µM | 3.51 µM | 6.5 | Non-toxic | 19.6 µM | Non-toxic | Ratio IC50 [15]: 6.6; CC50 [20]: 3.3 µM; CC50 [22]: 3.2 µM; Ratio [23]: 4.8; CC50 at 48 h [24]: 16 µM; Ratio [25]: 6.5; Ratio IC50 [27]: 6.6; Ratio IC50 [28]: 2; Ratio [29]: 4.9; CC50 at 48 h [30]: 14 µM
O=C1/C(=C/c2ccc([N+](=O)[O-])cc2)CN(C(=O)CCSCCS(=O)(=O)O)C/C1=C\c1ccc([N+](=O)[O-])cc1 |  |  |  |  |  |  |  |  |  |  |  |  | 6.98 µM |  |  | 7.44 µM |  | Non-toxic | 11.4 µM | Non-toxic | 
COc1ccc(/C=C2\CN(C(=O)CCSCCS)C/C(=C\c3ccc(OC)cc3)C2=O)cc1 |  |  |  |  |  |  |  |  |  |  |  |  | 2.77 µM |  |  | 3.2 µM |  | Non-toxic | 10.9 µM |  | Activity [31]: Toxic
O=C1/C(=C/c2ccccc2)CN(C(=O)CCSCCS(=O)(=O)O)C/C1=C\c1ccccc1 |  |  |  |  |  |  |  |  |  |  |  |  | 143 µM |  |  | 125 µM |  | Non-toxic | 234 µM |  | Activity [31]: Toxic
Cc1ccc(/C=C2\CN(C(=O)CCSCCS(=O)(=O)O)C/C(=C\c3ccc(C)cc3)C2=O)cc1 |  |  |  |  |  |  |  |  |  |  |  |  | 79.7 µM |  |  | 194 µM |  | Non-toxic | 198 µM |  | Activity [31]: Toxic
O=C1/C(=C/c2ccc([N+](=O)[O-])cc2)CN(C(=O)CCSCCO)C/C1=C\c1ccc([N+](=O)[O-])cc1 | 0.1 µM | 0.07 µM | 0.28 µM | 0.1 µM | 0.06 µM | 0.06 µM | 0.21 µM | 0.17 µM | 0.11 µM | 0.04 µM | 5.4 µM | 0.38 µM | 0.49 µM | 0.02 µM | 0.34 µM | 0.48 µM | 15.5 | Non-toxic | 3.92 µM | Non-toxic | Ratio IC50 [15]: 96; CC50 [20]: 0.69 µM; Activity [32]: inactive; Activity [33]: inactive; Activity [34]: Active; CC50 [22]: 0.44 µM; Ratio [23]: 8.5; CC50 at 48 h [24]: 6.4 µM; Ratio [25]: 17.3; Ratio IC50 [27]: 5.1; Activity [35]: Active; Ratio IC50 [28]: 6.7; Ratio [29]: 13.3; CC50 at 48 h [30]: 5.8 µM
O=C1/C(=C/c2ccc(Cl)cc2)CN(C(=O)CCSCCS(=O)(=O)O)C/C1=C\c1ccc(Cl)cc1 | 25.1 µM | 29.5 µM | 22.4 µM | 25.7 µM | 24 µM | 28.2 µM | 30.2 µM | 25.1 µM | 28.2 µM | 9.33 µM |  |  | 35.8 µM | 18.2 µM |  | 41.6 µM |  | Non-toxic | 100 µM | Non-toxic | 
O=C1/C(=C/c2ccc(Cl)cc2)CN(C(=O)CCSCCO)C/C1=C\c1ccc(Cl)cc1 | 0.26 µM | 0.17 µM | 1.1 µM | 0.32 µM | 0.46 µM | 0.1 µM | 0.26 µM | 0.19 µM | 0.17 µM | 0.21 µM | 8.3 µM | 0.51 µM | 0.42 µM | 0.08 µM | 0.47 µM | 0.69 µM | 15.8 | Non-toxic | 6.47 µM | Non-toxic | Ratio IC50 [15]: 43; CC50 [20]: 0.97 µM; Activity [32]: Active; Activity [33]: Active; Activity [34]: Active; CC50 [22]: 1 µM; Ratio [23]: 8.3; CC50 at 48 h [24]: 8.6 µM; Ratio [25]: 17.1; Ratio IC50 [27]: 3.6; Activity [35]: Active; Ratio IC50 [28]: 7.6; Ratio [29]: 8; CC50 at 48 h [30]: 7.2 µM
COc1ccc(/C=C2\CN(C(=O)CCSCCS(=O)(=O)O)C/C(=C\c3ccc(OC)cc3)C2=O)cc1 | 41.7 µM | 38 µM | 30.9 µM | > 100 µM | > 100 µM | 55 µM | > 100 µM | 30.2 µM | 33.1 µM | > 100 µM |  |  | 156 µM | 24.5 µM |  | 199 µM |  | Non-toxic | 227 µM |  | Activity [36]: Toxic; Activity [31]: Toxic
O=C1/C(=C/c2ccccc2)CN(C(=O)CCSCCO)C/C1=C\c1ccccc1 |  |  |  |  |  |  |  |  |  |  | 17 µM | 1.3 µM | 0.66 µM |  | 1.6 µM | 0.57 µM | 11.3 |  | 3.8 µM |  | CC50 [20]: 2.8 µM; CC50 [22]: 1.7 µM; Ratio [23]: 5.3; CC50 at 48 h [24]: 13 µM; Ratio [25]: 9.2; Ratio IC50 [27]: 4.3; Ratio IC50 [28]: 4.9; Ratio [29]: 8.7; CC50 at 48 h [30]: 14 µM
